Source: PubChem (several laboratories)
Compounds with a hit are over-represented: about 2.1% of the library has one in this group of screens.
Runt-CBFb FRET: inhibitors of human RUNX1 Runt domain binding to CBFb | Cerulean-Runt/Venus-CBFb FRET ratio 530/480, 1 h | inhibition, % at 20 µM | actives 0.46% (n = 220,000) | AID 1496;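 active = inhibition over about 50% at 20 µM in the single-dose screen, limit read from the data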;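 also: 0% = DMSO wells and 100% = excess unlabeled CBFb competitor control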
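Measured by: fluorescence energy transfer, 422 nm excitation, 530/480 nm emission; test system: Cerulean-tagged RUNX1 Runt domain (FRET donor) fusion protein; buffer or medium: Tris pH 7.5 buffer with BSA; compound: one dose, 20 µM compound, 1% DMSO; times: two 1 h room-temperature incubations shielded from light; benchmarks: unlabeled CBFb 5 µM, positive control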
p97 inhibitor: inhibitors of human p97 ATPase. AID 1481. P55072. actives 0.42% (n = 220,000). recombinant p97 ATPase, Kinase-Glo ATP luminescence, 3 h. inhibition, % at 8 µM; in the data active = inhibition above about 15%;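 also: 0% = DMSO vehicle and 100% = wells lacking enzyme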
RanGTP-Impb inh: disruptors of Ran-importin-beta complex formation – biochemical, FRET, CFP-Ran, YFP-importin-beta, homogeneous, primary screen; cell-free CFP-Ran/YFP-importin-beta FRET ratio; inhibition, % (test concentration not listed); actives 1.1% (n = 300,000);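 active = more than half of the replicate wells show a fall in the fluorescence ratio signal beyond about 16%, limit read from the data, passing the limit was not always enough; inconclusive = exactly half of the replicate wells pass the set limit; inactive = fewer than half of replicates pass the limit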;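 also: 0% = DMSO wells and 100% = Ran loaded with GDP instead of GTP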
Hck-Nef inh: blocks Nef-activated human Hck kinase | Recombinant Hck-YEEI plus Nef, Z-Lyte FRET kinase assay | inhibition, % at 20 µM | actives 0.68% (n = 220,000) | AID 463187;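 active = Hck-Nef kinase inhibition above about 50%, limit read from the data; inactive = inhibition below that limit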;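 also: 0% = DMSO with Hck plus Nef and 100% = Hck alone without Nef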
Target sequence (P08631 whole entry, looked up): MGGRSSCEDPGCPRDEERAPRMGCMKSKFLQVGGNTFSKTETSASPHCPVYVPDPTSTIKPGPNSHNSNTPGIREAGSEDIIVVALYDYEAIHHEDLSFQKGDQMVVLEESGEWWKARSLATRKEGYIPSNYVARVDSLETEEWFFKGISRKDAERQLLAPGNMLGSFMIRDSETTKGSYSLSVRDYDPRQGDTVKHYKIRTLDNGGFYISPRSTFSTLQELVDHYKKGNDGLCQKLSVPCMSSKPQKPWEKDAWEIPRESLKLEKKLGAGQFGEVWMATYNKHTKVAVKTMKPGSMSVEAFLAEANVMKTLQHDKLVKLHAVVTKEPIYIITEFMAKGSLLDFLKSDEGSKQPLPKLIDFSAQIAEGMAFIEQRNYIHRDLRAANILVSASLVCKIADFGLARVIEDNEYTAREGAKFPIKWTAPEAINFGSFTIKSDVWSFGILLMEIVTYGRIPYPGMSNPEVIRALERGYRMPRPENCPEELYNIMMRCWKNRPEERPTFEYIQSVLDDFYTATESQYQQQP
Runt-SMMHC FRET: Runt domain-CBFb-SMMHC interaction inhibition. inhibition, % at 20 µM. Cerulean-Runt/Venus-CBFb-SMMHC FRET ratio 530/480, 1 h. AID 1434. Q01196+Q13951. actives 0.74% (n = 220,000);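 active = mean inhibition across duplicate retests at 20 µM reaching about 50%, limit read from the data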;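 also: 0% = DMSO wells and 100% = wells with excess untagged CBFb-SMMHC; inhibitors lower the FRET ratio by blocking Runt binding to CBFb-SMMHC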
TbHK1 inh: blocks Trypanosoma brucei hexokinase 1 activity; recombinant TbHK1, G6PDH-coupled NADH A340; inhibition, % at 10 µM; actives 0.11% (n = 220,000); AID 1430;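 active = inhibition of 50% or more in the single-dose primary screen; inactive = inhibition below 50%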
* hit, by the source's call; ? = inconclusive; / = no result shown.

SMILES	Runt-CBFb FRET	p97 inhibitor	RanGTP-Impb inh	Hck-Nef inh	Runt-SMMHC FRET	TbHK1 inh
CCCCNc1n[n+](C)c(-c2cccc(C)c2)s1	-1	/	/	25	1	-6
C=C(C)CN(CC)c1nc(N)c2c(N)nc3c(c2c1C#N)CC(=O)N3C12CC3CC(CC(C3)C1)C2	-1	3	6	12	-1	-13
Cn1c(C(=O)O)cc2c(=O)n3ccccc3nc21	43	1	8	25	78*	-32
Cc1nc([N+](=O)[O-])c(Sc2nc3ccc([N+](=O)[O-])cc3[nH]2)n1Cc1ccccc1	115*	4	-1	2	6	-12
Nc1cc2nsnc2cc1Br	/	43*	-10	0	-23	20
COc1cc(NC2=CC(=O)CC(C)(C)C2)cc(OC)c1	2	-2	2	1	-4	-12
COC(=O)Cn1c(=NC(=O)c2ccc(S(=O)(=O)N3CCc4ccccc4C3)cc2)sc2cc(OC)ccc21	-34	3	23*	4	-25	-24
Cc1cccn2c(=O)c3cc(C(=O)NCc4ccc(F)cc4)c(=N)n(CC4CCCO4)c3nc12 (configuration not stated)	/	/	185*	/	/	/
CCCCCNc1nc2sc3c(c2c(=O)n1-c1cccc(Cl)c1)CCN(C)C3	44	5	44*	6	103*	-34
Cc1nnc(NC(=O)CSc2nnc(CNC(=O)C34CC5CC(CC(C5)C3)C4)n2C2CCCCC2)s1	-7	-6	?	0	3	-6
NC(=S)N/N=C/c1ccccc1OC(=O)c1cc2ccccc2oc1=O	/	/	6	/	/	/
COc1ccc(Cl)cc1NC(=O)c1cc(C)no1	/	/	-2	/	/	/
COc1ccc(N=c2oc3cc(O)ccc3cc2C(=O)NCC2CCCO2)cc1 (configuration not stated)	82*	-5	173*	45	64*	-2
COc1cc(-c2cc(OC)c3c(C)oc(C)c3c(=O)c2)ccc1O	11	2	1	1	1	-13
CN(C)/C=C1/N=C(c2ccccc2)OC1=O	0	1	-1	3	6	-73
O=C(NNC(=S)NC(=O)c1ccc(F)cc1)c1cccnc1	/	/	5	/	/	/
Cc1cc(OCC(O)CN2CCCC2)cc(C)c1Cl (configuration not stated)	/	/	-2	/	/	/
CCc1cc(=O)oc2cc(C)cc(OC(C)C(=O)NCc3ccccn3)c12 (configuration not stated)	/	/	3	/	/	/
CN(CC(=O)NCCc1ccc(S(N)(=O)=O)cc1)S(=O)(=O)/C=C/c1ccccc1	/	/	1	/	/	/
CCOC(=O)c1cc2c(=O)n3cccc(C)c3nc2n(Cc2ccco2)c1=NC(=O)c1ccccc1	93*	-1	106*	5	/	-17
O=c1c(O)c(-c2ccc3c(c2)OCO3)oc2ccccc12	-22	4	32*	-4	-53	-14
Cc1cc(C)c2cc(C#N)c(N3CCCN(C(=S)NCCCN(C)C)CC3)nc2c1	/	/	35*	/	/	/
Cc1occc1-c1nnc(SCC(=O)Nc2ccccc2-c2ccccc2)n1C	-1	-1	1	0	3	-3
COC(=O)c1ccc(N2CCCCC2)c(N)c1	-1	0	1	20	0	-5
CNC(=O)c1c(NC(=O)CCS(=O)(=O)c2ccccc2)sc2c1CCN(C(=O)OC)C2	/	/	7	/	/	/
SMILES	Runt-CBFb FRET	p97 inhibitor	RanGTP-Impb inh	Hck-Nef inh	Runt-SMMHC FRET	TbHK1 inh
CCC(C)(C)n1nnnc1C(c1ccc(C)cc1)N1CCN(C(=O)c2ccco2)CC1 (configuration not stated)	-4	0	4	-9	2	-7
Cc1ccc(NC(=O)COC(=O)CC2CCCC2)cc1Cl	0	1	3	14	-5	28
COC(=O)/C(C#N)=C/c1c(N2CCN(c3ccccc3)CC2)nc2c(C)cccn2c1=O	/	/	3	/	/	/
NC(=O)CN1C(=O)/C(=c2\sc3nc(=O)c(Cc4ccccc4)nn3c2=O)c2ccccc21	31	3	?	14	17	-41
Cc1ccc(-c2csc(-c3c[nH]c4ccccc34)n2)c(C)c1	-1	-2	4	-1	0	0
CCn1cc(C(=O)NCC2CCCO2)c2cc(OC)c(OC)cc2c1=O (configuration not stated)	-2	4	-5	2	2	-8
c1cc2ccc3ccc(CN4CCOCC4)c4ccc(c1)c2c34	/	3	45*	0	10	-38
CCOC(=O)C1=C(C)Nc2ccccc2N=C1NC(=O)c1ccc(Cl)c(S(=O)(=O)N2CCCC2)c1	0	1	1	3	-3	-2
Cc1ccccc1Nc1cc2ccccc2c(=O)[nH]1	-3	4	17*	0	-32	3
CCCCn1c(N)c(N2CCOCC2)c(=O)n(CC(=O)NC(C)c2ccccc2)c1=O (configuration not stated)	2	0	27*	16	2	-1
O=C(Nc1nc2c(s1)CN(Cc1ccccc1)CC2)c1c(F)cccc1F	50	-1	-1	19	98*	-13
COc1ccc(C2=NN(c3ccc(C=O)cc3)C(c3ccccc3)C2)cc1 (configuration not stated)	/	/	31*	/	/	/
CCOc1ccc2nc(NCCNC(=S)NCCCN(C)C)c(C#N)cc2c1	19	4	93*	-33	92*	9
COC(=O)C1=CN(c2cccc(Cl)c2)C=C(C(=O)OC)C1c1cccc(OC)c1	/	/	-1	/	/	/
Cc1ccc(N(CC(=O)N/N=C/c2cc(C)n(-c3ccccc3)c2C)S(C)(=O)=O)c(C)c1	0	2	0	2	0	-19
Cc1ccc(C(=O)N2CCN(c3ccccn3)CC2)cc1Cl	/	/	3	/	/	/
Cc1ccc(OCCC(=O)N(CCC(C)C)c2c(N)n(Cc3ccccc3)c(=O)[nH]c2=O)cc1	/	/	3	/	/	/
CCOC(=O)c1c(NC(=O)CSc2nnc3c(n2)[nH]c2ccc(F)cc23)sc(C(C)=O)c1C	-5	-2	/	-4	-7	-3
CCOc1cc(C2C(C#N)=C(N)OC(C)=C2C(C)=O)cc(Br)c1O (configuration not stated)	1	8	19*	-1	1	-4
C=CCOc1ccc(C2C3=C(CCCC3=O)N(CC(=O)O)C3=C2C(=O)CCC3)cc1OCC	/	/	2	/	/	/
CNC(=S)N(Cc1ccc(Cl)cc1)Cc1cccs1	1	-1	-1	8	1	-3
CCn1c(/C=C/c2cccc([N+](=O)[O-])c2)nc2ccccc2c1=O	-2	-4	0	0	-4	-8
O=C(c1ccco1)N1CCN(c2cc(=O)n(C3CCCCC3)c(=O)[nH]2)CC1	2	0	6	11	1	28
CCOC(=O)C1Cc2c([nH]c3ccccc23)CN1 (configuration not stated)	-6	1	-3	-1	0	6
